From PubChem BioAssay come the findings set out here.

Each structure is given as a SMILES string. Activity calls are given as the source filed them. Rule as the data show it, unless noted: active = inhibition above about 30%; inactive = the rest.

Broadly, the viability is a read-out of living cells in per cent, often relative to untreated cells. Usually inhibition stands for the change of the read-out against control, counted positive when it falls.

Assay [1] can be described thus: HUVEC growth inhibition – cell-based, human, primary screen (AID 575;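 active = viability at or below 30% in both replicate assays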;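 also: 100% = median of untreated cell wells with 0.1% DMSO on each plate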). The note with it: HUVEC proliferation, CellTiter-Glo luminescence, 72 h; at 10 µM; stronger effect = lower value. The method, boiled down: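 Timing: 72 h treatment at 37 °C; material: HUVEC primary cells; technique: CellTiter-Glo luminescence measuring cellular ATP; controls: vehicle and MePR control wells; measure: percent of median DMSO-control luminescence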

Assay [2] is described as follows: growth inhibitors of H69AR lung tumor, primary screen, human, duplicate replicates (AID 580;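 active = viability at or under a set limit in both replicates, limit being median viability minus 3 SD, cut at about 48% in these data, passing the limit was not always enough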;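 also: 100% = mean luminescence of untreated wells and 0% = no signal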). The note with it: H69AR lung tumor cells viability, ATP luminescence, 72 h; at 10 µM; stronger effect = lower value.
Assay [3] can be described thus: reversal of MRP1-mediated doxorubicin resistance, pilot screen, H69AR cells, doxorubicin co-treatment (AID 601;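 active = viability loss from added drug above about 55%, and viability with drug at most 40%, in both replicates, limit read from the data, passing the limit was not always enough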). The settings on record: CellTiter-Glo, 72 h, at 10 µM; for differential viability (reversal): stronger effect = higher value.
The nature of assay [4]: 384-well plate pilot, post-Golgi transport modulator project, inhibition of yeast transport mutant growth (AID 636; in the data active = inhibition above about 31%). The settings on record: absorbance 615 nm, about 18 h, stronger effect = higher value.
Assay [5] can be described thus: growth suppression of yeast trafficking mutant, preliminary HTS, modulators of trafficking downstream of Golgi apparatus project, 1536-format plate, OD 615 nm (AID 637). The settings on record: yeast transport mutant growth, absorbance 615 nm, 18 h; stronger effect = higher value.
Where [6] appears, read: H69AR cells + 2 uM doxorubicin, measured here: viability with 2 uM doxorubicin, stronger effect = lower value.
The mark [7] stands for this setting: H69AR cells, compound alone cytotoxicity.

As for `O=C(CSc1nnc(-c2ccccc2)o1)N1CCc2ccccc2C1`, the viability is 85.3% (inactive) in assay [1], 93.1% (inactive) in assay [2], 93.1% in assay [3] (setting [6]) and 93.1% in assay [3] (setting [7]). Further, in assay [3] (H69AR cells + 2 uM doxorubicin), the differential viability (reversal) was 0.04% (inactive). The inhibition was -4.53% (inactive) in assay [4] and -5.24% (inactive) in assay [5].

For the compound `CCOCCCNC(=O)c1ccc2c(c1)ncn2C1CCCC1`, the viability is 91% (inactive) in assay [1], 95.8% (inactive) in assay [2], 88.5% in assay [3] (setting [6]) and 95.8% in assay [3] (setting [7]). For the same compound, the differential viability (reversal) in assay [3] (H69AR cells + 2 uM doxorubicin) is 7.26% (inactive). Also, the inhibition in assay [4] is 2.24% (inactive); in assay [5], -3.81% (inactive).

With `CCOc1ccc(OCC)c(NS(=O)(=O)c2ccc3c(c2)n(C)c(=O)c(=O)n3C)c1`, the viability was 112% (inactive) in assay [1], 95.1% (inactive) in assay [2], 89.7% in assay [3] (setting [6]) and 95.1% in assay [3] (setting [7]). For the same compound, the differential viability (reversal) in assay [3] (H69AR cells + 2 uM doxorubicin) was 5.37% (inactive). Besides, the results for the inhibition in assay [4] and in assay [5] were -0.13% (inactive) and 1.27% (inactive), respectively.

Regarding `COc1cccc(-n2c(SCC(=O)OC(C)C)nnc2-c2cccnc2)c1`, the viability was 88.3% (inactive) in assay [1], 97.4% (inactive) in assay [2], 93.2% in assay [3] (setting [6]) and 97.4% in assay [3] (setting [7]). The differential viability (reversal) in assay [3] (H69AR cells + 2 uM doxorubicin) is 4.17% (inactive). The values for the inhibition in assay [4] and in assay [5] were -1.32% (inactive) and -3.02% (inactive), respectively.

`O=S1(=O)C=C(Sc2nnc(-c3ccccc3)o2)c2ccccc21`: the viability in assay [1] is 42.9% (inactive); in assay [2] it was 1.65% (active); in assay [3] (setting [6]) it was 1.27%; in assay [3] (setting [7]), 1.65%. Further, in assay [3] (H69AR cells + 2 uM doxorubicin), the differential viability (reversal) was 0.375% (inactive). Moreover, the inhibition in assay [4] was 57% (active); in assay [5] it was 95.8% (active).

In the case of `CCC1(CC)C(=O)C(C)(C)C(=O)OC1c1cccs1` (stereo not given), the viability in assay [1] is 120% (inactive); in assay [2], 90.7% (inactive); in assay [3] (setting [6]), 85.7%; in assay [3] (setting [7]) it was 90.7%. Moreover, in assay [3] (H69AR cells + 2 uM doxorubicin), the differential viability (reversal) is 5.04% (inactive). Besides, the figures for the inhibition in assay [4] and in assay [5] were -2.89% (inactive) and 2.86% (inactive), respectively.

For `Cc1ccc(S(=O)(=O)N(C)CC(=O)NC2CCCC2)cc1`, the viability in assay [1] was 118% (inactive); in assay [2], 102% (inactive); in assay [3] (setting [6]), 84.9%; in assay [3] (setting [7]), 102%. Also, in assay [3] (H69AR cells + 2 uM doxorubicin), the differential viability (reversal) is 17.5% (inactive). Also, the inhibition in assay [4] was -2.63% (inactive); in assay [5], 0.95% (inactive).

For the compound `N#CCSCC(=O)Nc1ccc(F)cc1`, the viability in assay [1] is 91.7% (inactive); in assay [2], 93.1% (inactive); in assay [3] (setting [6]) it was 83.6%; in assay [3] (setting [7]), 93.1%. Also, in assay [3] (H69AR cells + 2 uM doxorubicin), the differential viability (reversal) was 9.54% (inactive). Moreover, the values for the inhibition in assay [4] and in assay [5] were -3.68% (inactive) and 0% (inactive), respectively.

On to `COc1ccc(CCNS(=O)(=O)c2ccc(C(=O)NCc3ccco3)cc2)cc1OC`, for which the viability is 83.4% (inactive) in assay [1], 80.9% (inactive) in assay [2], 85.6% in assay [3] (setting [6]) and 80.9% in assay [3] (setting [7]). In assay [3] (H69AR cells + 2 uM doxorubicin), the differential viability (reversal) was -4.64% (inactive). Moreover, the values for the inhibition in assay [4] and in assay [5] were 1.3% (inactive) and 10.9% (inactive), respectively.

On to `CC(=O)c1ccc(NC(=O)CSc2nnc(-c3ccoc3C)n2Cc2ccccc2)cc1`, for which the viability in assay [1] was 80.3% (inactive); in assay [2], 93.5% (inactive); in assay [3] (setting [6]) it was 89.6%; in assay [3] (setting [7]), 93.5%. Further, the differential viability (reversal) in assay [3] (H69AR cells + 2 uM doxorubicin) was 3.91% (inactive). For the same compound, the inhibition in assay [4] was -2.27% (inactive); in assay [5] it was -8.57% (inactive).

For `O=C1C=C(NCc2ccco2)C2(CCCCC2)O1`, the viability in assay [1] is 95.7% (inactive); in assay [2] it was 105% (inactive); in assay [3] (setting [6]), 82.2%; in assay [3] (setting [7]), 105%. Besides, in assay [3] (H69AR cells + 2 uM doxorubicin), the differential viability (reversal) was 22.5% (inactive). The inhibition in assay [4] was -1.95% (inactive); in assay [5] it was 5.08% (inactive).

`Cc1cc(N2C(=O)C(O)=C(C(=O)c3ccc(C)o3)C2c2cccs2)no1` (stereo not given): the viability was 64.2% (inactive) in assay [1], 79.9% (inactive) in assay [2], 84.5% in assay [3] (setting [6]) and 79.9% in assay [3] (setting [7]). Moreover, the differential viability (reversal) in assay [3] (H69AR cells + 2 uM doxorubicin) was -4.59% (inactive). For the same compound, the inhibition in assay [4] is -2.13% (inactive); in assay [5], -6.03% (inactive).

With `Cc1ccc(NCc2nnc(SCC(=O)NCc3ccco3)n2CC2CCCO2)cc1Cl` (stereo not given), the viability was 85.6% (inactive) in assay [1], 88.5% (inactive) in assay [2], 95.8% in assay [3] (setting [6]) and 88.5% in assay [3] (setting [7]). Besides, in assay [3] (H69AR cells + 2 uM doxorubicin), the differential viability (reversal) is -7.28% (inactive). The inhibition in assay [4] was 5% (inactive); in assay [5], -3.17% (inactive).

In the case of `COc1ccc(NC(=O)c2ccco2)cc1NC(=O)c1cccs1`, the viability was 92.2% (inactive) in assay [1], 88.5% (inactive) in assay [2], 92% in assay [3] (setting [6]) and 88.5% in assay [3] (setting [7]). The differential viability (reversal) in assay [3] (H69AR cells + 2 uM doxorubicin) was -3.49% (inactive). The inhibition in assay [4] is 0.13% (inactive); in assay [5], 13.8% (inactive).

As for `COc1cccc(-c2csc3nc[nH]c(=O)c23)c1`, the viability in assay [1] is 92.6% (inactive); in assay [2] it was 86.7% (inactive); in assay [3] (setting [6]), 70%; in assay [3] (setting [7]), 86.7%. Further, the differential viability (reversal) in assay [3] (H69AR cells + 2 uM doxorubicin) is 16.7% (inactive). For the same compound, the inhibition in assay [4] was -5.73% (inactive); in assay [5], 5.71% (inactive).

Consider `Cc1cccc(NC(=O)c2oc3c(c2C)C(=O)CC(C)(C)C3)n1`, for which the viability in assay [1] is 106% (inactive); in assay [2], 92.3% (inactive); in assay [3] (setting [6]), 83%; in assay [3] (setting [7]) it was 92.3%. The differential viability (reversal) in assay [3] (H69AR cells + 2 uM doxorubicin) was 9.28% (inactive). Further, the inhibition in assay [4] was -6.27% (inactive); in assay [5], -3.49% (inactive).

As to `O=S(=O)(c1ccccc1)N1CCN(C2CCCCCCC2)CC1`, the viability in assay [1] was 100% (inactive); in assay [2], 87.5% (inactive); in assay [3] (setting [6]), 94.3%; in assay [3] (setting [7]), 87.5%. For the same compound, in assay [3] (H69AR cells + 2 uM doxorubicin), the differential viability (reversal) was -6.82% (inactive). For the same compound, the inhibition was -1.45% (inactive) in assay [4] and 1.9% (inactive) in assay [5].

Regarding `O=C(C1CCN(S(=O)(=O)c2ccc(-n3cnnn3)cc2)CC1)N1CCN(c2ccccc2)CC1`, the viability in assay [1] is 103% (inactive); in assay [2], 94.5% (inactive); in assay [3] (setting [6]), 91.6%; in assay [3] (setting [7]), 94.5%. For the same compound, the differential viability (reversal) in assay [3] (H69AR cells + 2 uM doxorubicin) is 2.88% (inactive). For the same compound, the inhibition in assay [4] was -1.43% (inactive); in assay [5] it was 0.48% (inactive).

Take `COc1ccccc1NS(=O)(=O)c1ccc(NC(=O)c2nc3ncccn3n2)cc1`: the viability in assay [1] was 94.7% (inactive); in assay [2], 96.3% (inactive); in assay [3] (setting [6]) it was 85.1%; in assay [3] (setting [7]), 96.3%. Also, in assay [3] (H69AR cells + 2 uM doxorubicin), the differential viability (reversal) is 11.2% (inactive). Also, the inhibition is -1.17% (inactive) in assay [4] and 7.3% (inactive) in assay [5].

As for `COc1ccc(C(=O)Cn2nnc(-c3cccs3)n2)cc1`, the viability was 102% (inactive) in assay [1], 90.9% (inactive) in assay [2], 85.9% in assay [3] (setting [6]) and 90.9% in assay [3] (setting [7]). Further, in assay [3] (H69AR cells + 2 uM doxorubicin), the differential viability (reversal) is 4.98% (inactive). In addition, the inhibition was -6.67% (inactive) in assay [4] and -3.65% (inactive) in assay [5].
